This note sets out measurements from ChEMBL document CHEMBL2176911 (J Med Chem, 2012).

The test system of data set [1] is HT-22. The experiment in a line: Downregulation of DYRK1A expression in mouse HT22 cells after 4 hrs by Western blot analysis. It is filed as functional, cell-based. For orientation: Immunoblotting shows a protein as a band on a membrane.
The subject of data set [2] is HT-22. In words: Binding affinity to GSK3beta2 in mouse HT22 cell lysate by Western blot analysis. The format is cell-free. Summed up: (§1)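 Bead pull-down from HT22 cell or mouse brain extracts, with ethanolamine beads lacking ligand as control. Specificity was tested by adding excess free inhibitor to the extracts before binding.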
The target in the next data set is Casein kinase II (Homo sapiens, UniProt P19784+P67870+P68400). The experiment in a line: Inhibition of human recombinant CK2 using RRREDEESDDEE as substrate and [gamma33P]ATP after 30 mins by scintillation counting. It is filed as protein-complex assay. Summed up: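 Purified recombinant kinase from a 26-enzyme panel, with inhibitor tested at various concentrations. IC50 in μM calculated from dose–response curves.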
Sequence of Casein kinase II (P67870 whole entry): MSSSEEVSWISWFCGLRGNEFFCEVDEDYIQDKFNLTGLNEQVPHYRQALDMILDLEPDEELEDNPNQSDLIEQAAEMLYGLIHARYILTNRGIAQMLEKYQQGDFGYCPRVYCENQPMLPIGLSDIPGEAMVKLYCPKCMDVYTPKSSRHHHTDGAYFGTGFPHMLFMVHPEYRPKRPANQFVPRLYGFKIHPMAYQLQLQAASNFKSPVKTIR
Sequence of Casein kinase II (P68400 whole entry): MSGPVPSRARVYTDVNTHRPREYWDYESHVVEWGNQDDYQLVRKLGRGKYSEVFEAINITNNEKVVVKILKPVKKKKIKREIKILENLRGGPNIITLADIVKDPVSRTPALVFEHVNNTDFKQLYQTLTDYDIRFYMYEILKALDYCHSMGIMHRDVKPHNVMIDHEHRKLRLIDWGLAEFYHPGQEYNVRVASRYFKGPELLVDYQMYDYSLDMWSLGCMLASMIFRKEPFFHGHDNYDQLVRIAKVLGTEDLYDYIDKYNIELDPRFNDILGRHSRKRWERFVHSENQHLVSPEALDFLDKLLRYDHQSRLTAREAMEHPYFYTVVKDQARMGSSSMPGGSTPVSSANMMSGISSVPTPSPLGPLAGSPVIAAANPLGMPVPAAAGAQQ
Sequence of Casein kinase II (P19784 whole entry): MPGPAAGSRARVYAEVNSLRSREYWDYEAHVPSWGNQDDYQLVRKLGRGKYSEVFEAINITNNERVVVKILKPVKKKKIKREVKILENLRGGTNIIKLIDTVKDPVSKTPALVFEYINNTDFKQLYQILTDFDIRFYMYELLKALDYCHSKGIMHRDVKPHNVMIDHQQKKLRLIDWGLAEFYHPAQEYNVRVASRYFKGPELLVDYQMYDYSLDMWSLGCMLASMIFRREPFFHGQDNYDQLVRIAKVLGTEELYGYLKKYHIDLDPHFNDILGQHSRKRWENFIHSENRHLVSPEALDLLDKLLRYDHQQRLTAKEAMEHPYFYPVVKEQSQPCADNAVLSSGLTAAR

Data set [3] deals with Casein kinase II subunit alpha (Mus musculus) (UniProt Q60737). In words: Binding affinity to CK2 alpha subunit in mouse HT22 cell lysate by Western blot analysis. The format is cell-free. Conditions: HT-22. Summed up:
as §1

In data set [4] the target is Dual specificity tyrosine-phosphorylation-regulated kinase 1A (Rattus norvegicus) (UniProt Q63470). In words: Inhibition of DYRK1A in CD Sprague-Dawley rat brain assessed as inhibition of human APP-induced neurodegeneration after 3 hrs by fluorescence microscopic analysis.
Data set [5] concerns the target Serine/threonine-protein kinase TAO1 (Homo sapiens, UniProt Q7L7X3). In words: Binding affinity to TAOK1.
Data set [6] deals with Interleukin-1 receptor-associated kinase 1 (Homo sapiens, UniProt P51617). The experiment in a line: Binding affinity to IRAK1.
Data set [7] has as its target Dual specificity tyrosine-phosphorylation-regulated kinase 1A (Mus musculus) (UniProt Q61214). The experiment in a line: Inhibition of DYRK1A isolated from mouse HT22 cells. It is filed as cell-free. Particulars: HT-22.
Data set [8] has as its target T1, Dual specificity tyrosine-phosphorylation-regulated kinase 2 (Homo sapiens) (UniProt Q92630).
T1 sequence (whole entry): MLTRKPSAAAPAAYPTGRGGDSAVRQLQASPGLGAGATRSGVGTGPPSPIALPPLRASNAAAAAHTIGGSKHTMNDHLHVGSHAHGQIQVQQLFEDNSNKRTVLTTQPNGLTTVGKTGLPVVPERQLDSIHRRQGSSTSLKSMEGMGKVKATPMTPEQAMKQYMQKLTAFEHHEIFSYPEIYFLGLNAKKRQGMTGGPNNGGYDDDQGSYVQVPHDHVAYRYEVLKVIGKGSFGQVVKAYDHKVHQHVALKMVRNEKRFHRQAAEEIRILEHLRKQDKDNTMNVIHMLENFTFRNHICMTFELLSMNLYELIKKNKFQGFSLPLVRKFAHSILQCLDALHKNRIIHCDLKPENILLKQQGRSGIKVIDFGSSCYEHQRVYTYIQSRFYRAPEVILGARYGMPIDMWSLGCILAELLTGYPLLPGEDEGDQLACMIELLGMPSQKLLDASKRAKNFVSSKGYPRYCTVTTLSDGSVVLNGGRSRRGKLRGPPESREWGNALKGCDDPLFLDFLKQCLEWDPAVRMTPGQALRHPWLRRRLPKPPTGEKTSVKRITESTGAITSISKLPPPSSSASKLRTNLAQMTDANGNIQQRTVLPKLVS
The experiment in a line: Inhibition of human recombinant GST-tagged DYRK2 expressed in Escherichia coli using KKISGRLSPIMTEQ as substrate at 10 uM after 30 mins.

Data set [9] deals with Dual specificity protein kinase CLK3 (Mus musculus, UniProt O35492). In words: Inhibition of mouse recombinant GST-tagged CLK3 expressed in Escherichia coli using GRSRSRSRSRSR as substrate and [gamma33P]ATP after 30 mins by scintillation counting. Summed up: (§2)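 Panel of purified kinases (recombinant from several species plus native enzymes), each assayed radiometrically over a range of inhibitor concentrations; IC50 in μM calculated from the dose-response curves.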

In data set [10] the target is Dual specificity tyrosine-phosphorylation-regulated kinase 1A (Homo sapiens) (UniProt Q13627). In words: Inhibition of human recombinant GST-tagged DYRK1A expressed in Escherichia coli using KKISGRLSPIMTEQ as substrate at 1 uM after 30 mins.
Data set [11] deals with Glycogen synthase kinase-3 alpha (Homo sapiens, UniProt P49840). In words: Inhibition of human recombinant GSK3alpha expressed in insect cells using YRRAAVPPSPSLSRHSSPHQ-phosphoS-EDEEE as substrate and [gamma33P]ATP after 30 mins by scintillation counting.
Sequence of Glycogen synthase kinase-3 alpha (P49840 whole entry): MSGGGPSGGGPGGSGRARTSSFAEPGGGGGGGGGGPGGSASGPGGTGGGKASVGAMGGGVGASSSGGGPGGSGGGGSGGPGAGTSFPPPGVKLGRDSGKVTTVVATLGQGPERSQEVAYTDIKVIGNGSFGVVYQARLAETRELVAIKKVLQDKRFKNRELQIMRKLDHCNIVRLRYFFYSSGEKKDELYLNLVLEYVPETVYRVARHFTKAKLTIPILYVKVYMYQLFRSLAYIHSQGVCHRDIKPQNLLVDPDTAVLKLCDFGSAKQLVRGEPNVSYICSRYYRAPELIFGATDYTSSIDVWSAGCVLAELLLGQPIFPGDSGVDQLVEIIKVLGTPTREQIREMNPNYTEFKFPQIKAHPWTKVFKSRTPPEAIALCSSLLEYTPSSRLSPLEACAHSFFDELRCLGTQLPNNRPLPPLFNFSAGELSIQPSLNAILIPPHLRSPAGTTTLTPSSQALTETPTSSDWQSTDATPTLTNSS
Data set [12] addresses T2, Dual specificity tyrosine-phosphorylation-regulated kinase 4 (Homo sapiens, UniProt Q9NR20).
T2 sequence (Q9NR20 whole entry): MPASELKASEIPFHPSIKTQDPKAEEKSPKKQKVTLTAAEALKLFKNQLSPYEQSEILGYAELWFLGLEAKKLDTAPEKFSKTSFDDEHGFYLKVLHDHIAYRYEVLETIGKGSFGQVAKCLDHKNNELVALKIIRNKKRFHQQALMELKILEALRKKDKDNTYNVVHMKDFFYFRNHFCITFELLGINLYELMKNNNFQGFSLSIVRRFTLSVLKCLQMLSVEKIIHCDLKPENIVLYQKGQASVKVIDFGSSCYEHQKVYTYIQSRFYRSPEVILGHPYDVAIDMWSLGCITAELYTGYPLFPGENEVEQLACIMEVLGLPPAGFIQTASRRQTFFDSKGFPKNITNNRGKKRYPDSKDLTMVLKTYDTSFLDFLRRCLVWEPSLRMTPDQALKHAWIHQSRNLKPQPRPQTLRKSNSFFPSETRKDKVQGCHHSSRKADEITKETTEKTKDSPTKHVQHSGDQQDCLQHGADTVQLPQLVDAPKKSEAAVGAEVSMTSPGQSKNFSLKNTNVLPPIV
In words: Inhibition of human recombinant GST-tagged DYRK4 expressed in Escherichia coli using GRSRSRSRSRSR as substrate and [gamma33P]ATP after 30 mins by scintillation counting.

The target in data set [13] is Dual specificity tyrosine-phosphorylation-regulated kinase 1A (Mus musculus) (UniProt Q61214). The experiment in a line: Inhibition of DYRK1A in mouse HT22 cells at 10 uM after 4 hrs. Conditions: HT-22. It is filed as cell-based.
The subject of data set [14] is HT-22. In words: Inhibition of GSK3-mediated […] phosphorylation in mouse HT22 cells at 0.01 to 10 uM after 24 hrs by Western blot analysis in presence of MG132. It is filed as cell-based.
The next data set has as its system Brain. The experiment in a line: Toxicity against CD Sprague-Dawley rat brain expressing human APP at 0.03 to 3 uM after 3 hrs by fluorescence microscopic analysis. The format is tissue-based. Particulars: in vivo.
For data set [15], the target named is Casein kinase II subunit alpha' (Mus musculus) (UniProt O54833). The experiment in a line: Binding affinity to CK2 alpha' subunit in mouse HT22 cell lysate by Western blot analysis. It is filed as cell-free. Particulars: HT-22. Summed up:
as §1

Data set [16] in a line: Inhibition of Leishmania major recombinant CK1 expressed in Escherichia coli using RRKHAAIGpSAYSITA as substrate and [gamma33P]ATP after 30 mins by scintillation counting. Summed up: as §2
Data set [17] can be described thus: Inhibition of starfish CDK1/cyclin B using histone H1 as substrate and [gamma33P]ATP after 30 mins by scintillation counting. Further details: species or system Asteroidea. Summed up: as §2
Data set [18] concerns the target 1-phosphatidylinositol 3-phosphate 5-kinase (Mus musculus) (UniProt Q9Z1T6). The experiment in a line: Binding affinity to phosphatidylinositol-3-phosphate 5-kinase type 3 in mouse HT22 cell lysate by Western blot analysis. It is filed as cell-free. Conditions: HT-22. Summed up:
as §1

For data set [19], the target named is T1, Dual specificity tyrosine-phosphorylation-regulated kinase 2 (Homo sapiens). In words: Inhibition of human recombinant GST-tagged DYRK2 expressed in Escherichia coli using KKISGRLSPIMTEQ as substrate at 1 uM after 30 mins.

SMILES strings stand for the structures. Calls of active or inactive are those of the source. No cut-off for these calls is given here.

Sequence of Casein kinase II subunit alpha (Mus musculus) (Q60737 whole entry): as the sequence (P68400 whole entry) above, with G335S, S337T, P340A, P378S, M381I counted along it
Sequence of 1-phosphatidylinositol 3-phosphate 5-kinase (Mus musculus) (Q9Z1T6 whole entry): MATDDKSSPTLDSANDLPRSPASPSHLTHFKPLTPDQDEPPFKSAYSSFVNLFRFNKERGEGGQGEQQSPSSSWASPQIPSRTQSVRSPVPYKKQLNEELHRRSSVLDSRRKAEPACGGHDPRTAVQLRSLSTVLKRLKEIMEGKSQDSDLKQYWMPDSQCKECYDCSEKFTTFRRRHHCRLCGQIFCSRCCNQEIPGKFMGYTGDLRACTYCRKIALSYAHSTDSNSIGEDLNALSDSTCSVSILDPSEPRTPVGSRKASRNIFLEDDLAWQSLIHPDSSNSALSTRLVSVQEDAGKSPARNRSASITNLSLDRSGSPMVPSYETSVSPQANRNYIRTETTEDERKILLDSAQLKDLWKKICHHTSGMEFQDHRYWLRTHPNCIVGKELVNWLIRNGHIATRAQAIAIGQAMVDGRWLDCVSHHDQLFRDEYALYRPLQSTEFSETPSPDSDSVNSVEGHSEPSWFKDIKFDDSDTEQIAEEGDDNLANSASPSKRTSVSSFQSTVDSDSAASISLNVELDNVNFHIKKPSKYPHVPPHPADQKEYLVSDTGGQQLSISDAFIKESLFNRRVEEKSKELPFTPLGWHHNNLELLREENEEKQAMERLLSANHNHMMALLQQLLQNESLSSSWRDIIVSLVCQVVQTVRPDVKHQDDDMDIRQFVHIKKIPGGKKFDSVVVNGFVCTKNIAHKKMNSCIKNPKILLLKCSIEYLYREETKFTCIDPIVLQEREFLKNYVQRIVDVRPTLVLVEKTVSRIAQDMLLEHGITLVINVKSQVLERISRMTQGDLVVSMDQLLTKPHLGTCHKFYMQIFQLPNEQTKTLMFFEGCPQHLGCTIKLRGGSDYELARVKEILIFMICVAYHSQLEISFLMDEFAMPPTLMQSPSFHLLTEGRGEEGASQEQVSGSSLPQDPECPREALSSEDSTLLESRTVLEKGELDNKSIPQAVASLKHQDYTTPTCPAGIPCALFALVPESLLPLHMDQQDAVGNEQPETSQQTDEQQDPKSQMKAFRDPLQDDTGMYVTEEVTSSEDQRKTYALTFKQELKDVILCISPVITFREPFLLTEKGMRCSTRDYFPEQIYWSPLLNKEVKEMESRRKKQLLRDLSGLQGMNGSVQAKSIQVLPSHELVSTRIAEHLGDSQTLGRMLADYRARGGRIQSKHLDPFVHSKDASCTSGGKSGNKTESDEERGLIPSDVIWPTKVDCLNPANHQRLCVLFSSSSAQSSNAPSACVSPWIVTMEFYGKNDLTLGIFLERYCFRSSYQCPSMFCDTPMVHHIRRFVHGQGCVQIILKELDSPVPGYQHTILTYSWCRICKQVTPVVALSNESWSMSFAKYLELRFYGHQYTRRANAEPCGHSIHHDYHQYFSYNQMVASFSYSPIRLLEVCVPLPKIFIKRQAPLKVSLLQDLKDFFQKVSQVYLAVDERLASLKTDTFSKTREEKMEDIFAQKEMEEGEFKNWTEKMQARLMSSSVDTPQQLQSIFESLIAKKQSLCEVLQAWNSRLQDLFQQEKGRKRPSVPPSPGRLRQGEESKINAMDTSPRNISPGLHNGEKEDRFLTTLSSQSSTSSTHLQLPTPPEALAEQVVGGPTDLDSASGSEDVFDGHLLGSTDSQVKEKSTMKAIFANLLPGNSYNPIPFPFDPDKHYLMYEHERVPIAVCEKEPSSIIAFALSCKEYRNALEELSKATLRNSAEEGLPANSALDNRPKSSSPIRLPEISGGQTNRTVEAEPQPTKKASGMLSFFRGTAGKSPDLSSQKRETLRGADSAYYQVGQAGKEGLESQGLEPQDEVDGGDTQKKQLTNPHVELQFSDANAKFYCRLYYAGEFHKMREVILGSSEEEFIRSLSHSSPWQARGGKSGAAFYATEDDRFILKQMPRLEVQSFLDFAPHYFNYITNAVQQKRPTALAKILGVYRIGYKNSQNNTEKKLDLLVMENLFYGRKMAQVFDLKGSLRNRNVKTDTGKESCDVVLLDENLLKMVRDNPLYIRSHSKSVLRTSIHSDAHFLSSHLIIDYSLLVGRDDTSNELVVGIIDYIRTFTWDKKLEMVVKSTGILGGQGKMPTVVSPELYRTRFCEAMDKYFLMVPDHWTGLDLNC
Sequence of Serine/threonine-protein kinase TAO1 (Q7L7X3 whole entry): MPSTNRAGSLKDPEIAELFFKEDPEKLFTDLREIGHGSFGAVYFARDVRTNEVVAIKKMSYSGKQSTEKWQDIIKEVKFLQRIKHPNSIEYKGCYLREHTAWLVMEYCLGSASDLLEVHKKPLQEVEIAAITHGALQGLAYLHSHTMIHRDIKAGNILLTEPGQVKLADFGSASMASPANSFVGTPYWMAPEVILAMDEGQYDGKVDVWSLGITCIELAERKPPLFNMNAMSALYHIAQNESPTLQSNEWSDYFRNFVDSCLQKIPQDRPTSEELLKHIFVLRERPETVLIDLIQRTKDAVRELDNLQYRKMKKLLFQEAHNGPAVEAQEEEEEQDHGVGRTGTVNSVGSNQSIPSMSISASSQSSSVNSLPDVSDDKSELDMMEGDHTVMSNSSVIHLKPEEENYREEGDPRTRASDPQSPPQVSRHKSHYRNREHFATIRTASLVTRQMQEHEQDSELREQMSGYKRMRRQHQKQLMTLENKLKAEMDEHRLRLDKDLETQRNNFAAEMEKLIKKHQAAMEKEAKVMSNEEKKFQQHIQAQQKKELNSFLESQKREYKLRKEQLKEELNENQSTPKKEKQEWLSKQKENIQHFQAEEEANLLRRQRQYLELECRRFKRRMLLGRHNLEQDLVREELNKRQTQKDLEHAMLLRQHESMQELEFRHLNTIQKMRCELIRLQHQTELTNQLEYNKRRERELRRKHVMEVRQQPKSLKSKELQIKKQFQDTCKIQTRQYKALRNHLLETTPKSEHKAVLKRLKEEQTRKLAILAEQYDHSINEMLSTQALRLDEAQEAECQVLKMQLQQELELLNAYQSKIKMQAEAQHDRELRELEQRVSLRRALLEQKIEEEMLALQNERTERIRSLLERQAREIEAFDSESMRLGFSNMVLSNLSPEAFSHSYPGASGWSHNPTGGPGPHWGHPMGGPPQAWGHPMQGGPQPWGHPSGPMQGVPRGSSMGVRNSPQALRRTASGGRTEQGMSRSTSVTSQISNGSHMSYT
Sequence of Casein kinase II subunit alpha' (Mus musculus) (O54833 whole entry): as the sequence (P19784 whole entry) above, with R230K, E253D, D338E, A340T counted along it

Usually IC50 stands for the point on the concentration scale where inhibition reaches its midpoint. Usually Kd stands for the constant that tells how readily two partners part at equilibrium. Higher therefore signals weaker binding. Regarding `O=C1NC(Nc2ccccc2)=N/C1=C\c1ccc2c(c1)OCO2`, in the data set with HT-22 [1], the result was inactive. In addition, the result (in the data set on HT-22 [2]; in [3]; in data set [15]; in data set [18]) was Active. The IC50 was 320 nM at Casein kinase II; more than 10000 nM in data set [9]; 210 nM in data set [11]; 520 nM in data set [12]; not below 10000 nM in data set [16]; more than 30000 nM in [17]. In addition, the inhibition result in data set [4] and in data set [7] was “Dose-dependent effect” throughout. The Kd in data set [5] was 1700 nM; in data set [6] it was 930 nM. Further, the inhibition entry in [8], in [10], in data set [13] and in [19] was “Active” each time. Also, the inhibition result in the data set with HT-22 [14] was “inactive”. Further, in the data set on Brain, the Activity result was “Non-toxic”.
